Tests used:
[1] = target: T1, Estrogen receptor (Mus musculus) (UniProt O08537+P19785); experiment: (§1) Uterotrophic effect in mice at 1 ug; format: functional, tissue-based; details: Uterus
How it was run: (§2)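 Immature female NMRI mice, 20 days old (14.5 ± 1.2 g), in groups of 10, injected sc daily for 3 days with test compound in 0.1 mL olive oil. Uteri were removed 24 h after the last injection, Bouin-fixed, washed, dried and weighed. Groups were compared by Wilcoxon–Mann–Whitney U test.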

[2] = target: T1, Estrogen receptor (Mus musculus); experiment: Uterotrophic effect in mice at 0.1 ug; format: functional, tissue-based; details: Uterus; how it was run: as §2
[3] = target: T1, Estrogen receptor (Mus musculus); experiment: (§3) Uterotrophic effect in mice at 0 ug; format: functional, tissue-based; set-up: unit not given here; details: Uterus; how it was run: as §2
[4] = target: Estrogen receptor (Bos taurus) (UniProt Q9XSB5+P49884); experiment: Displacement of [3H]-estradiol from calf uterine estrogen receptor; format: protein assay
How it was run: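 Calf uterine cytosol incubated with [³H]estradiol and competitor at six concentrations, 4 °C for 16 h. Dextran-coated charcoal stopped incubation; supernatant radioactivity counted after centrifugation. Percent bound plotted vs log concentration; the molar concentrations of estradiol and test compound halving radioligand binding were read off and expressed as relative binding affinity.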

[5] = target: T1, Estrogen receptor (Mus musculus); experiment: (§4) Uterotrophic effect in mice at 10 ug; format: functional, tissue-based; details: Uterus; how it was run: as §2
Rattus norvegicus [6] = species on record: Rattus norvegicus; experiment: Percent complete remission in DMBA-induced hormone dependent mammary carcinoma in rats at 2 mg dose; format: functional
How it was run: (§5)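 DMBA-induced, hormone-dependent mammary adenocarcinoma in SD rats. Dose is per kg body weight and day, given once daily Monday–Thursday and doubled on Friday. Initial tumors were counted at the start and new tumors during the test. Tumors were scored as complete remission (not palpable), partial remission (≥50% size reduction), no change or progression. Tumor area and body weight change were recorded.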

Rattus norvegicus [7] = species on record: Rattus norvegicus; experiment: Percent progressive tumors in DMBA-induced hormone dependent mammary carcinoma in rats at 5 mg dose; format: functional; how it was run: as §5
Rattus norvegicus [8] = species on record: Rattus norvegicus; experiment: Percent change in body weight in rats at 2 mg; format: functional; how it was run: as §5
Rattus norvegicus [9] = species on record: Rattus norvegicus; experiment: Percent change in total tumor area of DMBA-induced hormone dependent mammary carcinoma in rats at 2 mg dose (alpha <0.05); format: functional; how it was run: as §5
Rattus norvegicus [10] = species on record: Rattus norvegicus; experiment: Percent complete remission in DMBA-induced hormone dependent mammary carcinoma in rats at 5 mg dose; format: functional; how it was run: as §5
Rattus norvegicus [11] = species on record: Rattus norvegicus; experiment: Final tumor number of DMBA-induced hormone dependent mammary carcinoma in rats after 2 mg dose; format: functional; how it was run: as §5
[12] = target: T1, Estrogen receptor (Mus musculus); experiment: Antiuterotrophic effect in mice at 0 ug; format: functional
How it was run: (§6)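 Antiestrogenic read-out: inhibition of estrone-stimulated uterine growth in immature female NMRI mice, 20 days old, in groups of 10. Test compound in 0.1 mL olive oil was given sc daily for 3 days. Uteri were taken 24 h after the last dose, fixed in Bouin's solution, washed, dried and weighed.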

Rattus norvegicus [13] = species on record: Rattus norvegicus; experiment: Percent change in total tumor area of DMBA-induced hormone dependent mammary carcinoma in rats at 5 mg dose (alpha <0.05)
[14] = target: T1, Estrogen receptor (Mus musculus); experiment: as §3; format: functional, tissue-based; details: Uterus; how it was run: as §2
Rattus norvegicus [15] = species on record: Rattus norvegicus; experiment: Percent partial remission in DMBA-induced hormone dependent mammary carcinoma in rats at 5 mg dose; format: functional; how it was run: as §5
Rattus norvegicus [16] = species on record: Rattus norvegicus; experiment: Percent change in body weight in rats at 5 mg; format: functional; how it was run: as §5
[17] = target: T1, Estrogen receptor (Mus musculus); experiment: Percent inhibition of uterotrophic effect in mice at 500 ug; format: functional; how it was run: as §6
[18] = target: T1, Estrogen receptor (Mus musculus); experiment: Antiuterotrophic effect in mice at 5 ug; format: functional; set-up: unit not given here; how it was run: as §6
Rattus norvegicus [19] = species on record: Rattus norvegicus; experiment: Percent unchanged tumors in DMBA-induced hormone dependent mammary carcinoma in rats at 2 mg dose; format: functional; how it was run: as §5
[20] = target: T1, Estrogen receptor (Mus musculus); experiment: Uterotrophic effect in mice at 10 ug (alpha=0.01); format: functional, tissue-based; details: Uterus; how it was run: as §2
[21] = target: T1, Estrogen receptor (Mus musculus); experiment: Uterotrophic effect in mice at 100 ug; format: functional, tissue-based; details: Uterus; how it was run: as §2
[22] = target: T1, Estrogen receptor (Mus musculus); experiment: Uterotrophic effect in mice at 1 ug (alpha=0.01); format: functional, tissue-based; details: Uterus; how it was run: as §2
Rattus norvegicus [23] = species on record: Rattus norvegicus; experiment: Percent progressive tumors in DMBA-induced hormone dependent mammary carcinoma in rats at 2 mg dose; format: functional; how it was run: as §5
[24] = target: T1, Estrogen receptor (Mus musculus); experiment: Uterotrophic effect in mice at 1000 ug; format: functional, tissue-based; details: Uterus; how it was run: as §2
[25] = target: T1, Estrogen receptor (Mus musculus); experiment: Percent inhibition of uterotrophic effect in mice at 50 ug; format: functional; how it was run: as §6
Rattus norvegicus [26] = species on record: Rattus norvegicus; experiment: Percent unchanged tumors in DMBA-induced hormone dependent mammary carcinoma in rats at 5 mg dose; format: functional; how it was run: as §5
Rattus norvegicus [27] = species on record: Rattus norvegicus; experiment: Final tumor number of DMBA-induced hormone dependent mammary carcinoma in rats after 5 mg dose; format: functional; how it was run: as §5
Rattus norvegicus [28] = species on record: Rattus norvegicus; experiment: Percent partial remission in DMBA-induced hormone dependent mammary carcinoma in rats at 2 mg dose; format: functional; how it was run: as §5
Rattus norvegicus [29] = species on record: Rattus norvegicus; experiment: Initial tumor number of DMBA-induced hormone dependent mammary carcinoma in rats prior to 2 mg dose; format: functional; how it was run: as §5
Rattus norvegicus [30] = species on record: Rattus norvegicus; experiment: Initial tumor number of DMBA-induced hormone dependent mammary carcinoma in rats prior to 5 mg dose; format: functional; how it was run: as §5
[31] = target: T1, Estrogen receptor (Mus musculus); experiment: Antiuterotrophic effect in mice at 50 ug; format: functional; set-up: unit not given here; how it was run: as §6
[32] = target: T1, Estrogen receptor (Mus musculus); experiment: Antiuterotrophic effect in mice at 500 ug; format: functional; set-up: unit not given here; how it was run: as §6
[33] = target: T1, Estrogen receptor (Mus musculus); experiment: Percent inhibition of uterotrophic effect in mice at 5 ug; format: functional; how it was run: as §6
[34] = target: T1, Estrogen receptor (Mus musculus); experiment: as §4; format: functional, tissue-based; set-up: unit not given here; details: Uterus; how it was run: as §2
[35] = target: T1, Estrogen receptor (Mus musculus); experiment: as §1; format: functional, tissue-based; set-up: unit not given here; details: Uterus; how it was run: as §2
[36] = target: T1, Estrogen receptor (Mus musculus); experiment: Uterotrophic effect in mice at 1 ug (alpha =0.01); format: functional, tissue-based; details: Uterus; how it was run: as §2
[37] = target: T1, Estrogen receptor (Mus musculus); experiment: Uterotrophic effect in mice at 100 ug (alpha =0.01); format: functional, tissue-based; details: Uterus; how it was run: as §2
[38] = target: T1, Estrogen receptor (Mus musculus); experiment: Uterotrophic effect in mice at 10 ug (alpha =0.01); format: functional, tissue-based; details: Uterus; how it was run: as §2
[39] = target: T1, Estrogen receptor (Mus musculus); experiment: Anti-estrogenic activity in mice at 500 ug; format: functional; how it was run: as §6
[40] = target: T1, Estrogen receptor (Mus musculus); experiment: Anti-estrogenic activity in mice at 50 ug; format: functional; how it was run: as §6
[41] = target: T1, Estrogen receptor (Mus musculus); experiment: Anti-estrogenic activity in mice at 0 ug; format: functional; how it was run: as §6

T1 sequence (O08537 whole entry, looked up): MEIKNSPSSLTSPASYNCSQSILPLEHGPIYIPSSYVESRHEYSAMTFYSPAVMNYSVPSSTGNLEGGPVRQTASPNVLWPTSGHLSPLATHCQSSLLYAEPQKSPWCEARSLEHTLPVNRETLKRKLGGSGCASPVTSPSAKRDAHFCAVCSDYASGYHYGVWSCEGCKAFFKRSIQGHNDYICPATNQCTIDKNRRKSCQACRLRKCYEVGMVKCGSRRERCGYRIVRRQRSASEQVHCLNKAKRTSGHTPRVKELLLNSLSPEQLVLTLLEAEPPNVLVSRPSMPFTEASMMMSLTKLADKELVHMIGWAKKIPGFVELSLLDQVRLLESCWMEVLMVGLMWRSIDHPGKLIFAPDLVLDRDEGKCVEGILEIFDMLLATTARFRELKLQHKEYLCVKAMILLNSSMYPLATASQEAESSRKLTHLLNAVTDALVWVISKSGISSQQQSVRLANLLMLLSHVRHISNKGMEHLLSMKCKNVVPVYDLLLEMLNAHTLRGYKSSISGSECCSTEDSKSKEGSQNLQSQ
T1 sequence (P19785 whole entry, looked up): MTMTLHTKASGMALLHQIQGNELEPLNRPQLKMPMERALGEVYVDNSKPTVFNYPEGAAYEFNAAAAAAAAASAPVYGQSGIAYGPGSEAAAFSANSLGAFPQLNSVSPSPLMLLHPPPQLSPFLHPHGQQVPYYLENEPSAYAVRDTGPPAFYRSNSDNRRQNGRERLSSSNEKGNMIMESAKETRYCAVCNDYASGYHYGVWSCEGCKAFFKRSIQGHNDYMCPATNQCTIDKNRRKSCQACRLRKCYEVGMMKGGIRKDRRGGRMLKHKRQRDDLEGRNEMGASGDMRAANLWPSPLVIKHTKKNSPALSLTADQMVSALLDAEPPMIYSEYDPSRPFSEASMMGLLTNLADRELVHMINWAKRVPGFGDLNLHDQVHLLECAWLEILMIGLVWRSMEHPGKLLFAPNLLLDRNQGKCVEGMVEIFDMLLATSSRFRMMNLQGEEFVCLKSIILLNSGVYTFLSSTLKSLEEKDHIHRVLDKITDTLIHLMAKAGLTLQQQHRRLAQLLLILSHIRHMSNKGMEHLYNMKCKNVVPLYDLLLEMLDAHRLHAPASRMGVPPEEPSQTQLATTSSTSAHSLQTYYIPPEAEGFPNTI

| SMILES | Effect [3] | relative binding affinity (RBA) [4] | Effect [12] | inhibition [17] [%] | Effect [18] | Effect [21] | Effect [24] | inhibition [25] [%] | Effect [31] | Effect [32] | inhibition [33] [%] | Effect [34] | Effect [35] | also measured |
| --- | --- | --- | --- | --- | --- | --- | --- | --- | --- | --- | --- | --- | --- | --- |
| Cc1cc(O)ccc1C(C)C(C)c1ccc(O)cc1C (centres undefined) | 11.8 | 29 |  |  |  |  |  |  |  |  |  |  |  | Effect [1]: 36.5; Effect [2]: 29.2; Effect [5]: 39.4 |
| CC(c1ccc(O)cc1Br)C(C)c1ccc(O)cc1Br (centres undefined) |  | 3.4 |  |  |  |  |  |  |  |  |  |  |  |  |
| CC(c1cc(O)ccc1Cl)C(C)c1cc(O)ccc1Cl (centres undefined) |  | 1.7 | 14.4 | 30 | 40.1 | 41.8 |  | 24 | 39.3 | 37.2 | 21 |  |  | Effect [1]: 13; Effect [14]: 11.1; Effect [5]: 26.5 |
| CC(c1cccc(O)c1)C(C)c1cccc(O)c1 (centres undefined) | 11.9 | 1 | 14.4 |  | 43 |  | 13.1 | 25 | 39 | 36.5 | 13 |  |  | Effect [36]: 11.7; Effect [37]: 12.6; Effect [38]: 12.4 |
| CC(c1ccc(O)cc1O)C(C)c1ccc(O)cc1O (centres undefined) | 12.5 | 2.1 | 14.4 | 26 | 50.6 | 26.2 | 34.6 | 25 | 39.1 | 38.7 |  | 20.3 | 15.4 |  |
| CC(c1ccc(O)cc1F)C(C)c1ccc(O)cc1F (centres undefined) | 11.8 | 15 |  |  |  |  |  |  |  |  |  | 51.4 | 50.2 |  |
| CC(c1ccc(O)cc1Cl)C(C)c1ccc(O)cc1Cl (centres undefined) | 11.8 | 4.5 |  |  |  |  |  |  |  |  |  | 40.7 | 41.6 |  |

Second part, led by results:

| Effect [3] | relative binding affinity (RBA) [4] | Effect [12] | inhibition [17] [%] | Effect [18] | Effect [21] | Effect [24] | inhibition [25] [%] | Effect [31] | Effect [32] | inhibition [33] [%] | Effect [34] | Effect [35] | SMILES | also measured |
| --- | --- | --- | --- | --- | --- | --- | --- | --- | --- | --- | --- | --- | --- | --- |
|  | 5.2 | 14.4 | 35 | 45.4 | 12.5 | 17.4 | 20 | 40.6 | 35.6 | 5 |  |  | Cc1ccc(O)cc1C(C)C(C)c1cc(O)ccc1C (centres undefined) | Tumors (Rattus norvegicus [6]): 11%; Tumors (Rattus norvegicus [7]): 56%; Body weight (Rattus norvegicus [8]): 1.5; Tumor area (Rattus norvegicus [9]): 245; Tumors (Rattus norvegicus [10]): 15%; No. of tumors (Rattus norvegicus [11]): 25; Tumor area (Rattus norvegicus [13]): 283; Effect [14]: 11.1; Tumors (Rattus norvegicus [15]): 4%; Body weight (Rattus norvegicus [16]): 1.1; Tumors (Rattus norvegicus [19]): 29%; Effect [20]: 14.2; Effect [22]: 13.7; Tumors (Rattus norvegicus [23]): 56%; Tumors (Rattus norvegicus [26]): 25%; No. of tumors (Rattus norvegicus [27]): 23; Tumors (Rattus norvegicus [28]): 4%; No. of tumors (Rattus norvegicus [29]): 23; No. of tumors (Rattus norvegicus [30]): 25 |
| 12.5 | 12 |  |  |  | 47 |  |  |  |  |  | 45.2 | 38.8 | CCc1cc(O)ccc1C(C)C(C)c1ccc(O)cc1CC (centres undefined) |  |
|  | 0.01 |  |  |  |  |  |  |  |  |  |  |  | CC(c1cc(O)ccc1O)C(C)c1cc(O)ccc1O (centres undefined) |  |
|  | 12 |  | 28 | 43.3 | 42.2 | 34.8 | 26 |  |  | 12 |  |  | CC(c1ccc(O)cc1)C(C)c1ccc(O)cc1 (centres undefined) | Effect [39]: 37.8; Effect [1]: 22.6; Effect [2]: 17.7; Effect [14]: 11.8; Effect [5]: 28; Effect [40]: 38.7; Effect [41]: 14.4 |

Source: ChEMBL document CHEMBL1122677, “Ring-substituted 1,2-dialkylated 1,2-bis(hydroxyphenyl)ethanes. 3. Synthesis, estrogen receptor binding affinity, and evaluation of antiestrogenic and mammary tumor inhibiting activity of 2,2'-disubstituted butestrols and 6,6'-disubstituted metabutestrols” (1984)
